The values below come from ChEMBL document CHEMBL1148342, “Synthesis, X-ray crystal structures, stabilities, and in vitro cytotoxic activities of new heteroarylacrylonitriles” (J Med Chem, 2004).

In assay [1] the test system is 5637. The assay is described as follows: Growth inhibition against human 5637 cell lines. Conditions: Homo sapiens. The class given is functional, cell-based. An outline of the steps: (§1)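 Cells were grown in RPMI-1640 with 2 g/L NaHCO3 and 10% FCS at 37 °C in 5% CO2, seeded at 1000 cells/well, and dosed 24 h later at five geometric dilutions for 96 h of continuous exposure. Cells were then glutaraldehyde-fixed and stained with crystal violet, with OD read at 570 nm. IC50 was taken from the dose–response data.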

Assay [2] concerns TERT-RPE1. The assay is described as follows: Compound was tested for growth inhibition against human h-TERTRPE1 cell lines. The class given is functional, cell-based. Conditions: Homo sapiens, RPE-1. A digest of the protocol:
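The noncancerous hTERT-immortalized epithelial line h-TERT-RPE1 was grown in DMEM/F-12 with 2 g/L NaHCO3 and 10% FCS (37 °C, 5% CO2) and seeded at 1000 cells/well. Substance was added 24 h later at five geometric dilutions for 96 h continuously. The read-out was crystal violet staining after glutaraldehyde fixation, OD 570 nm, with IC50 from dose–response.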

In assay [3] the test system is YAPC. The assay can be described thus: Compound was tested for growth inhibition against human YAPC cell lines. The class given is functional, cell-based. As to conditions: Homo sapiens, YAPC. A digest of the protocol: as §1
For assay [4], the system named is RT-112. The assay is described as follows: Growth inhibition against human RT-112 cell lines. As to conditions: Homo sapiens, RT-112. Type of assay: functional, cell-based. An outline of the steps:
as §1

The subject of assay [5] is KYSE-70 cell line. The assay is described as follows: Growth inhibition against human KYSE-70 cell lines. Type of assay: functional, cell-based. Conditions: Homo sapiens, KYSE-70. A digest of the protocol: as §1
Assay [6] relates to KYSE-520 cell line. The assay is described as follows: Growth inhibition against human KYSE-520 cell lines. The class given is functional, cell-based. As to conditions: Homo sapiens, KYSE-520. An outline of the steps: as §1
For assay [7], the system named is SISO. The assay can be described thus: Cytotoxic activity against human SISO cell line at 20 uM. The class given is functional. An outline of the steps:
(§2)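 Cells in RPMI-1640 with 10% FCS were seeded (1000 cells/well; KYSE-510 500, LCLC-103H 250), then exposed 24 h later for 96 h. Read-out was crystal violet staining of glutaraldehyde-fixed cells at OD 570 nm. Growth (%) = (OD treated − OD at drug addition)/(OD control − OD at drug addition) × 100.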

In assay [8] the test system is KYSE-510 (human). The assay can be described thus: Growth inhibition against human KYSE-510 cell lines. As to conditions: Homo sapiens, KYSE-510.
In assay [9] the test system is DAN-G. The assay can be described thus: Growth inhibition against human DAN-G cell lines. Type of assay: functional, cell-based. As to conditions: Homo sapiens, DAN-G. A digest of the protocol:
as §1

Assay [10] concerns LCLC-103H cell line. The assay is described as follows: Growth inhibition against human LCLC-103H cell lines. The class given is functional, cell-based. Conditions: Homo sapiens, LCLC-103H. An outline of the steps: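 LCLC-103H cells were grown in RPMI-1640 with 2 g/L NaHCO3 and 10% FCS (5% CO2, 37 °C) and plated at 250 cells/well. After 24 h, five geometric dilutions were applied continuously for 96 h. Fixation was with glutaraldehyde, followed by crystal violet staining and OD at 570 nm. IC50 came from the dose–response curves.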

For assay [11], the system named is LCLC-103H cell line. The assay is described as follows: Cytotoxic activity against human LCLC-103H cell line at 20 uM expressed as percent growth value. Type of assay: functional. An outline of the steps: as §2
Assay [12] relates to RT-4. The assay can be described thus: Growth inhibition against human RT-4 cell lines. Type of assay: functional, cell-based. As to conditions: Homo sapiens, RT-4. A digest of the protocol:
as §1

For assay [13], the system named is KYSE-510. The assay can be described thus: Cytotoxic activity against human KYSE-510 cell line at 20 uM expressed as percent growth value. Type of assay: functional. A digest of the protocol: as §2
Assay [14] relates to SISO. The assay can be described thus: Growth inhibition against human SISO cell lines. The class given is functional, cell-based. As to conditions: Homo sapiens, SISO. An outline of the steps: as §1
Assay [15] concerns MCF7. The assay can be described thus: Growth inhibition against human MCF-7 cell lines. Conditions: Homo sapiens, MCF7. Type of assay: functional, cell-based. An outline of the steps: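 MCF-7 was cultured in RPMI-1640 with 2 g/L NaHCO3, 10% FCS, 1 mM pyruvate, MEM salts and amino acids. Plating was 1000 cells/well, then after 24 h, 96 h of continuous exposure at five geometric dilutions. Crystal violet staining of glutaraldehyde-fixed cells was read at 570 nm, and IC50 was derived from the dose–response data.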

For `N#C/C(=C\c1ccc([N+](=O)[O-])o1)c1n[nH]c(-c2ccccc2)n1`, the concentration for half-maximal inhibition (IC50) (usually the concentration that gives 50% inhibition) in [1] came to 1220 nM; in assay [2], 1160 nM; in [3], 1400 nM; in assay [4], 1510 nM; in [5], 1170 nM; in assay [6] it was 1620 nM. Also, the IC50 amounted to 1350 nM in assay [8]; 1520 nM in assay [9]; 700 nM in assay [10]; 1850 nM in [12]; 1200 nM in [14]; 1620 nM in assay [15]. Also, the values for the Activity in [7], in assay [11] and in [13] were -7.9, -8.4 and -20.9, respectively.

For the compound `N#C/C(=C\c1cccc([N+](=O)[O-])c1)c1n[nH]c(-c2ccccc2)n1`, the Activity is listed as 85.5 in [7], 56.4 in assay [11] and 108 in [13].

Regarding `N#C/C(=C\c1ccc([N+](=O)[O-])o1)c1n[nH]c(Cc2ccccc2)n1`, the half-inhibitory concentration (IC50) in [1] stood at 400 nM; in assay [2] it was 420 nM; in assay [3], 450 nM; in assay [4], 750 nM; in [5] it was 400 nM; in assay [6], 750 nM. Besides, the 50% inhibitory concentration (IC50) in [8] was 620 nM; in [9], 490 nM; in [10], 290 nM; in [12], 1370 nM; in assay [14] it was 370 nM; in [15] it was 610 nM. Also, the Activity is listed as -8.1 in assay [7], -7.3 in assay [11] and -20.7 in assay [13].

On to `Cc1n[nH]c(/C(C#N)=C/c2ccc([N+](=O)[O-])o2)n1`, for which the IC50 in assay [1] worked out at 540 nM; in [2], 690 nM; in [3], 850 nM; in [4], 1000 nM; in assay [5], 660 nM; in assay [6] it was 860 nM. In addition, the half-inhibitory concentration (IC50) in assay [8] came to 900 nM; in assay [9], 1000 nM; in [10] it was 350 nM; in assay [12] it was 1480 nM; in assay [14], 270 nM; in assay [15], 1470 nM. The Activity was -8.7 in assay [7], -8.4 in assay [11] and -21.3 in assay [13].

In the case of `CN(C)c1ccc(/C=C(\C#N)c2n[nH]c(Cc3ccccc3)n2)cc1`, the half-inhibitory concentration (IC50) in [1] came out at 1380 nM; in assay [3], 3480 nM; in assay [4] it was 3690 nM; in assay [5], 2530 nM; in [6] it was 6260 nM; in assay [8], 3360 nM. For the same compound, the IC50 in [9] was 4110 nM; in [10] it was 1650 nM; in assay [12], 2500 nM; in assay [14], 3240 nM; in assay [15], 1490 nM. In addition, the results for the Activity in assay [7], in assay [11] and in assay [13] were 1.2, -1.8 and -1.01, respectively.

For `Cc1n[nH]c(/C(C#N)=C/c2cccc([N+](=O)[O-])c2)n1`, the figures for the Activity in assay [7], in assay [11] and in assay [13] were 98.1, 68.8 and 94.1, respectively.

In the case of `N#C/C(=C\c1ccc([N+](=O)[O-])o1)c1nc2ccccc2[nH]1`, the IC50 is 480 nM in [1]; 600 nM in assay [2]; 570 nM in [3]; 690 nM in [4]; 450 nM in assay [5]; 620 nM in [6]. Besides, the IC50 in assay [8] came to 750 nM; in assay [9] it was 690 nM; in assay [10], 410 nM; in assay [12] it was 990 nM; in assay [14], 330 nM; in assay [15], 650 nM. In addition, the Activity is reported as -8.2 in assay [7], -8 in assay [11] and -21.2 in [13].
